# Measured values as given in ChEMBL document CHEMBL4699419, “Antileishmanial assessment of isoxazole derivatives against L. donovani” (RSC Med Chem, 2020).
# What was measured:
# [1] = test system: Leishmania donovani; test: Antileishmanial activity against Leishmania donovani MHOM/IN/80/Dd8 promastigotes harboring luciferase reporter gene infected in mouse J774 cells assessed as inhibition of amastigote growth incubated for 72 hrs by Steady-Glo luminescence assay; format: functional, organism-based
# Summary of the method: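 J774A.1 mouse macrophages (2 × 10^5 per well, RPMI-1640 + 10% FCS, 37 °C CO2) infected after 24 h with stationary-phase luciferase-transgenic promastigotes at 1:10 macrophage:parasite; compounds in complete medium for 72 h at 37 °C. Medium swapped for PBS, Steady-Glo added, luminescence read; % inhibition vs untreated control RLU. IC50 by Probit log dose/response regression, three independent experiments.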
# [2] = test system: Leishmania donovani; test: Antileishmanial activity against late log phase promastigote stage of Leishmania donovani MHOM/IN/80/Dd8 harboring luciferase reporter gene incubated for 72 hrs by Steady-Glo luminescence assay; format: functional, organism-based
# Summary of the method: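 Luciferase-transfected promastigotes kept at 25 ± 1 °C in medium 199 + 10% heat-inactivated FCS + G418 (20 μg ml–1). Late-log cells (5 × 10^5 per well) grown 72 h with graded compound concentrations from DMSO, DMSO dilution controls. Aliquot mixed 1:1 with Steady-Glo, luminescence (RLU) read; % inhibition vs control. IC50 by Probit regression, three independent experiments.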
# [3] = Selectivity index, ratio of CC50 for mouse J774.A1 cells to IC50 for amastigote form of Leishmania donovani MHOM/IN/80/Dd8; format: toxicity; settings: read-out: Ratio CC50/IC50
# Summary of the method: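 Macrophages infected at a 1:10 ratio with stationary promastigotes, then treated 72 h at 37 °C; luminescence read with Steady-Glo. IC50 values from probit analysis.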
# [4] = Cytotoxicity against mouse J774A1 cells assessed as reduction in cell viability incubated for 48 hrs by MTT assay; format: cell-based, J774.A1
# Summary of the method: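 J774A.1 macrophages, 0.2 × 10^6 per well, incubated overnight at 37 °C in 5% CO2, then exposed to compounds in DMSO for 48 h, with DMSO dilutions as controls. Viability read by MTT formazan at 600 nm. CC50 = 50% viability reduction versus medium-only cells, from probit regression; three independent experiments.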
# [5] = Leishmania donovani, MHOM/IN/80/Dd8, 72 h, read-out: IC50
# [6] = Leishmania donovani, MHOM/IN/80/Dd8, J774, 72 h, read-out: IC50
SMILES,IC50 [1],IC50 [2],"IC50 [2, 5] [µM]","IC50 [1, 6] [µM]",selectivity ratio [3],CC50 at 48 h [4] [µM]
COC(=O)c1c(NCc2ccc(OC)cc2)noc1-c1cc2c(cc1[N+](=O)[O-])OCO2,Not Active,Not Active,,,,
COC(=O)c1c(NCCCNc2ccnc3cc(Cl)ccc23)noc1-c1ccccc1[N+](=O)[O-],Not Active,,1.98,,,
COC(=O)c1c(NCc2ccccc2)noc1-c1ccc(Cl)cc1Cl,,,35.4,1.65,32.8,54.1
CCN(CC)CCNc1noc(-c2cc3c(cc2[N+](=O)[O-])OCO3)c1C(=O)OC,Not Active,Not Active,,,,
COc1ccc(CNC(=O)c2c([N+](=O)[O-])noc2-c2ccc(Cl)cc2Cl)cc1,,,3.42,2.03,39.6,80.5
COC(=O)c1c(NCCNc2cc(C(F)(F)F)nc3c(C(F)(F)F)cccc23)noc1-c1ccccc1F,,,43.2,17.8,4.52,80.4
COc1ccc(CNC(=O)c2c([N+](=O)[O-])noc2-c2ccc([N+](=O)[O-])cc2)cc1OC,Nd(Toxic),,1.3,,,
COc1cccc(CNC(=O)c2c([N+](=O)[O-])noc2-c2ccc(Cl)cc2)c1,,,2.79,3.43,20,68.5
COC(=O)c1c(NCc2ccc(OC)c(OC)c2)noc1-c1cc2c(cc1[N+](=O)[O-])OCO2,Not Active,Not Active,,,,
COC(=O)c1c(NCCNc2ccnc3cc(Cl)ccc23)noc1-c1cc2c(cc1[N+](=O)[O-])OCO2,,,2.04,1.49,2.48,3.7
O=C(Nc1ccccc1)c1c([N+](=O)[O-])noc1-c1ccc(Cl)cc1Cl,,,2.68,5.97,11.3,67.3
COc1cccc(CNC(=O)c2c([N+](=O)[O-])noc2-c2ccc(Cl)cc2Cl)c1,,,3.02,11.3,5.41,61.1
COC(=O)c1c([N+](=O)[O-])noc1-c1ccc(C(F)(F)F)cc1,Not Active,,0.66,,,
COC(=O)c1c(NCCCCNc2ccnc3cc(Cl)ccc23)noc1-c1ccc(Cl)cc1Cl,,,5.93,27.6,3.39,93.5
COC(=O)c1c(NCCCN2CCOCC2)noc1-c1ccc([N+](=O)[O-])cc1,,,33.8,4.53,15.8,71.8
O=C(Nc1ccccc1)c1c([N+](=O)[O-])noc1-c1ccc(Cl)cc1,,,2.81,3.56,25.1,89.3
COc1ccc(CNC(=O)c2c([N+](=O)[O-])noc2-c2ccc([N+](=O)[O-])cc2)cc1,,,3.52,2.06,33.8,69.6
COC(=O)c1c([N+](=O)[O-])noc1-c1ccccc1Cl,,,2.72,16.6,4.82,80
O=C(NCc1cccc(Cl)c1Cl)c1c([N+](=O)[O-])noc1-c1ccc(Cl)cc1Cl,,,3.49,1.41,58,81.8

SMILES,IC50 [1],IC50 [2],"IC50 [2, 5] [µM]","IC50 [1, 6] [µM]",selectivity ratio [3],CC50 at 48 h [4] [µM]
O=C(O)c1c([N+](=O)[O-])noc1-c1ccc([N+](=O)[O-])cc1,Not Active,,19,,,
COC(=O)c1c([N+](=O)[O-])noc1-c1cccc([N+](=O)[O-])c1,Not Active,,2.49,,,
O=C(NCc1ccccc1)c1c([N+](=O)[O-])noc1-c1ccc(Cl)cc1,Not Active,Not Active,,,,
CC(C)CCNC(=O)c1c([N+](=O)[O-])noc1-c1ccc([N+](=O)[O-])cc1,,,3.01,17.4,3.85,67
COC(=O)c1c(NCCCCNc2ccnc3cc(Cl)ccc23)noc1-c1ccc([N+](=O)[O-])cc1,,,2.85,1.84,73.8,136
O=C(NCc1ccc(F)cc1)c1c([N+](=O)[O-])noc1-c1ccc(Cl)cc1Cl,,,2.46,50.6,1.7,86.4
O=C(NCc1cccc(Br)c1)c1c([N+](=O)[O-])noc1-c1ccc([N+](=O)[O-])cc1,Not Active,Not Active,,,,
O=C(c1c([N+](=O)[O-])noc1-c1ccc([N+](=O)[O-])cc1)N1CCOCC1,,,2.71,15.6,4.22,66
CCCNC(=O)c1c([N+](=O)[O-])noc1-c1ccc(Cl)cc1,Not Active,Not Active,,,,
O=C(NCc1ccc(F)cc1)c1c([N+](=O)[O-])noc1-c1ccc([N+](=O)[O-])cc1,Not Active,Not Active,,,,
COC(=O)c1c([N+](=O)[O-])noc1-c1ccc(Cl)c(Cl)c1,Not Active,,1.11,,,
O=C(c1c([N+](=O)[O-])noc1-c1ccc(Cl)cc1)N1CCOCC1,Not Active,Not Active,,,,
COC(=O)c1c([N+](=O)[O-])noc1-c1ccc(Cl)cc1,Not Active,,1.79,,,
COC(=O)c1c(NCc2ccc(OC)cc2OC)noc1-c1cc2c(cc1[N+](=O)[O-])OCO2,Not Active,Not Active,,,,
O=C(NCc1cccc(Br)c1)c1c([N+](=O)[O-])noc1-c1ccc(Cl)cc1,Not Active,Not Active,,,,
O=C(NCc1ccccc1)c1c([N+](=O)[O-])noc1-c1ccc([N+](=O)[O-])cc1,Not Active,Not Active,,,,
COC(=O)c1c(NCc2ccc(OC)cc2)noc1-c1ccc([N+](=O)[O-])cc1,Not Active,Not Active,,,,
COC(=O)c1c(NCc2ccc(OC)cc2OC)noc1-c1ccc([N+](=O)[O-])cc1,Not Active,Not Active,,,,
COC(=O)c1c(NCc2ccccc2)noc1-c1cc2c(cc1[N+](=O)[O-])OCO2,Not Active,,> 50,,,

SMILES,IC50 [1],IC50 [2],"IC50 [2, 5] [µM]","IC50 [1, 6] [µM]",selectivity ratio [3],CC50 at 48 h [4] [µM]
COC(=O)c1c([N+](=O)[O-])noc1-c1ccc([N+](=O)[O-])cc1,Not Active,,0.67,,,
COC(=O)c1c(NCc2ccc(C(C)(C)C)cc2)noc1-c1ccc(Cl)cc1Cl,,,> 50,> 50,,
O=C(O)c1c([N+](=O)[O-])noc1-c1cc2c(cc1[N+](=O)[O-])OCO2,Not Active,Not Active,,,,
O=C(NCc1ccccc1)c1c([N+](=O)[O-])noc1-c1ccc(Cl)cc1Cl,Nd(Toxic),,1.32,,,
O=C(NCc1cccc(Cl)c1Cl)c1c([N+](=O)[O-])noc1-c1ccc([N+](=O)[O-])cc1,Not Active,Not Active,,,,
COC(=O)c1c(NCc2ccc(F)cc2)noc1-c1ccc([N+](=O)[O-])cc1,Not Active,Not Active,,,,
COC(=O)c1c(NCc2cccc(OC)c2)noc1-c1ccc([N+](=O)[O-])cc1,Not Active,Not Active,,,,
O=C(Nc1ccccc1)c1c([N+](=O)[O-])noc1-c1ccc([N+](=O)[O-])cc1,Not Active,Not Active,,,,
COC(=O)c1c([N+](=O)[O-])noc1-c1cccc(-c2cccs2)c1,Not Active,,38.4,,,
COc1cccc(CNC(=O)c2c([N+](=O)[O-])noc2-c2ccc([N+](=O)[O-])cc2)c1,Not Active,Not Active,,,,
CCN(CC)CCNc1noc(-c2ccc(Cl)cc2Cl)c1C(=O)OC,Not Active,Not Active,,,,
O=C(NCCN1CCOCC1)c1c([N+](=O)[O-])noc1-c1ccc(Cl)cc1,Not Active,Not Active,,,,
CC(C)CCNC(=O)c1c([N+](=O)[O-])noc1-c1ccc(Cl)cc1,Not Active,Not Active,,,,
COC(=O)c1c([N+](=O)[O-])noc1-c1ccccc1[N+](=O)[O-],Not Active,,4.01,,,
COC(=O)c1c(NCCCNc2ccnc3cc(Cl)ccc23)noc1-c1ccccc1F,Not Active,,16.8,,,
COC(=O)c1c(NCc2cccc(OC)c2)noc1-c1cc2c(cc1[N+](=O)[O-])OCO2,Not Active,Not Active,,,,
COC(=O)c1c([N+](=O)[O-])noc1-c1ccccc1,Not Active,,2.17,,,
COC(=O)c1c(NCc2ccc(OC)c(OC)c2)noc1-c1ccc([N+](=O)[O-])cc1,Not Active,Not Active,,,,
COC(=O)c1c([N+](=O)[O-])noc1-c1ccc(F)cc1,Not Active,,2.1,,,
